A selection: hits, their analogues and other compounds. The true share with any hit is near 2%.
NR2E3 ag-1 = activates human NR2E3 receptor | 360,000 compounds, 0.35% hits | inhibition of corepressor binding, % at 3.98 µM | Q9Y5X4 | AID 602229 | CHO-S Gal4-NCOR/VP16-NR2E3 two-hybrid, luciferase;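 active = inhibition above the mean of all tested compounds plus 3 SD, cut at about 70% in these data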;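 also: 0% = DMSO with NR2E3 transfected cells and 100% = cells lacking NR2E3 construct; higher means lower luciferase signal from less NR2E3 corepressor binding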
Target sequence (Q9Y5X4 whole entry, looked up, the tested form may be a part): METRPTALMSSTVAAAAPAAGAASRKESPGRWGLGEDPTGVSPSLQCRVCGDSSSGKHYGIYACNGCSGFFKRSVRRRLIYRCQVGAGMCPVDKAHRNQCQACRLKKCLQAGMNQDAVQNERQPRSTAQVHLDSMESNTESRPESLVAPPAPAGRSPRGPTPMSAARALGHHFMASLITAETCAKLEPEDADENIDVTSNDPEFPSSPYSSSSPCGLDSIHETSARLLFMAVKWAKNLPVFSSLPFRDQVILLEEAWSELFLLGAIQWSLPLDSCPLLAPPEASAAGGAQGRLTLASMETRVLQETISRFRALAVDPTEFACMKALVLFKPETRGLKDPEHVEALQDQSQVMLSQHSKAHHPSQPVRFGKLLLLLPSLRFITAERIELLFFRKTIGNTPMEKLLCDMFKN
NR2E3 ag-2 = agonists of human nuclear receptor NR2E3. Q9Y5X4. inhibition of corepressor binding, % at 4.78 µM. AID 2300. GST-NR2E3/biotin-RetCOR TR-FRET, 1536-well. 320,000 compounds, 0.12% hits;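 active = percent inhibition above the cutoff of mean plus 3 SD of all tested compounds, set per screening campaign, cut at about 20% in these data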;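 also: 0% = DMSO wells and 100% = biotin wells as full block of FRET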
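System: GST-tagged NR2E3 plus biotinylated RetCOR corepressor; Amount: 1.35 nM GST-tagged NR2E3 final; Dosing: single nominal compound dose of 4.8 µM; Schedule: 5 h incubation at 4 °C; Technique: TR-FRET with europium anti-GST and streptavidin-D2, 340 nm excitation; Controls: biotin wells as high control, 0.6% DMSO wells as low control.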
FXN GAA850 act = increases GAA850 frataxin promoter reporter activity; activation, % at 6 µM; 360,000 compounds, 0.56% hits; HEK293 lucGAA850 FXN promoter luciferase reporter, 24 h; percent of 10 µM SAHA response;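 active = activation above the average of all compounds screened plus 3 SD, cutoff fixed separately per campaign, cut at about 7.5% in these data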;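 also: 0% = DMSO wells and 100% = 10 µM SAHA wells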
T cell modulator = modulates CD8 T cell binding to vesicles | 2C CD8+ T cell-vesicle binding, flow cytometry; stronger effect = lower value | response (vesicle binding), % at 7 µM | 330,000 compounds, 0.068% hits;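 active = response, share of CD8 T cells binding vesicles, and their 90th percentile fluorescence all below set limits, cut at about 80% in these data, passing the limit was not always enough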;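 also: values below 100% mean blocked vesicle binding to the CD8+ T cells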
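Benchmarks: naked versus QL9-loaded vesicles / Assay system: purified 2C TCR transgenic mouse naive CD8+ T cells / Technique: high-throughput flow cytometry with anti-B7-1 and anti-CD8 staining / Timing: Cell–vesicle co-incubation 1.5 h at 37 °C, staining 20 min on ice / Read-out: percent CD8+ FL2 mean versus row control / Probe or stimulus: QL9-loaded Drosophila micro-vesicles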
Myeloid diff 2 = compounds promoting myeloid differentiation; ER-HoxA9 myeloid progenitors, lysozyme-GFP differentiation, flow cytometry; calls only at 10 µM; 360,000 compounds, 1% hits;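 active = normalized GFP-positive differentiation at or above the plate's own cutoff, the solvent-only control mean plus 3 SD; inconclusive = no clear call, values can overlap the other calls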;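 also: cells exposed to compound for four days before flow analysis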
GAA30 FXN cntr = counter-screen for GAA850 frataxin promoter activators: GAA30 promoter activation; shares compounds with FXN GAA850 act; activation, % at 6 µM; 1,900 compounds, 66% hits; HEK293 lucGAA30 FXN promoter luciferase, 24 h; DMSO = 0%, 5 µM ipriflavone = 100%; AID 588350;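 active = mean activation above the mean of solvent-only control wells plus 3 SD, cut at about 22% in these data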;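 also: counterscreen of GAA850 promoter hits where activity marks nonselective or luminescence artifacts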
FXN GAA850 conf = confirmation of GAA850 frataxin (FXN) promoter activators; HEK293 lucGAA850 FXN promoter luciferase reporter, 24 h; 100% = activation by SAHA; activation, % at 6 µM; AID 588351; shares compounds with FXN GAA850 act; 1,900 compounds, 86% hits;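 active = mean activation above a set limit taken from the primary screen, cut at about 8% in these data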;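 also: 0% = DMSO wells and 100% = 10 µM SAHA wells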
Active calls of the source: *; i = inactive; ? = inconclusive; · = no result given.

SMILES | NR2E3 ag-1 | NR2E3 ag-2 | FXN GAA850 act | T cell modulator | Myeloid diff 2 | GAA30 FXN cntr | FXN GAA850 conf
Nc1ccc(Sc2nnnn2-c2ccccc2)c(Cl)c1 | -39.6 | 2.0 | -0.1 | 498.9 | i | · | ·
COc1ccc(OC)c(C2=CC(=O)C[C@H](c3ccc(F)cc3)C2)c1 | -34.3 | · | 2.3 | · | i | · | ·
O=C(NCCc1ccccc1)C1COc2ccccc2O1 (stereo not given) | -34.6 | 1.8 | 0.1 | 116.6 | i | · | ·
O=C(NC1CC1)c1sc2cc(F)ccc2c1Cl | -41.7 | 2.4 | 1.9 | 401.1 | i | · | ·
CCCCN1CCCCC1(C)C(=O)NCc1ccc2c(c1)OCO2 (stereo not given) | 22.3 | · | -0.6 | · | i | · | ·
Clc1ccc(-c2nnc(-c3ccco3)o2)cc1 | -96.2 | 2.8 | 11.6* | 167.8 | i | 107.9* | 40.7*
C=C1c2cccc(O)c2C(=O)C2C(=O)[C@]3(O)C(=O)C(C(N)=O)C(=O)[C@@H](N(C)C)[C@@H]3[C@@H](O)[C@H]12 (stereo not given in full) | -3.0 | · | 18.4* | 253.9 | i | 16.2 | 7.3
O=C(Nc1ccccc1Cl)c1cc(C2CCCCN2C(=O)CCCc2ccccc2)on1 (stereo not given) | -20.1 | · | 1.1 | · | i | · | ·
Cc1ccc(/C=C/C(=O)N2CCN(S(=O)(=O)c3ccc(C)c(C)c3)CC2)o1 | 8.7 | -2.5 | 7.6* | 265.8 | i | 12.7 | 4.3
Cc1cc(C)c2c(N)c3cccc(C)c3nc2n1 | -49.4 | 2.3 | 8.0* | 301.9 | ? | 11.7 | 142.8*
CCCCNC(=O)N(O)C1N(/N=C/c2ccccc2F)C(=S)SC1(C)C (stereo not given) | -15.9 | -2.0 | 8.4* | 234.4 | i | 26.2* | 7.0
CCCCNc1c(-c2ccc(SC(C)CC)cc2)nc2ccccn12 (stereo not given) | -49.9 | 0.5 | 7.4 | 286.8 | i | · | ·
COc1ccccc1NC(=O)c1sc2ncn(CC(=O)Nc3ccccc3)c(=O)c2c1C | 27.5 | 1.9 | 13.3* | 253.0 | ? | -4.1 | 0.0
Nc1ccc2c(c1)C(=NO)c1cc([N+](=O)[O-])ccc1-2 | 35.9 | · | 12.7* | · | ? | 78.5* | 34.5*
O=C1Nc2ccc(Br)cc2/C1=C/C(=O)c1ccccc1 | -58.9 | · | 11.3* | · | · | -7.9 | 16.6*
COc1ccc(-c2nnc(SCC(=O)N3CCOCC3)o2)cc1 | -42.5 | 1.3 | 7.7* | 146.1 | i | 100.9* | 29.5*
COCCCNc1ncnc2c1nc1n2CCCC1 | 24.8 | · | -1.1 | 153.3 | i | · | ·
CCC(C)(C)NC(=O)C(NS(=O)(=O)c1cccs1)c1ccccc1 (stereo not given) | 2.7 | -0.7 | 10.3* | 613.6 | · | 14.7 | 10.4*
Cc1ccc(N2C(=O)N3[C@H](c4cccc(C)c4)[C@@H]4C(=O)N(Cc5ccccc5)C(=O)[C@@H]4[C@]3(C)C2=O)cc1 | -15.2 | 1.1 | 7.6* | 693.8 | i | 17.7 | 8.5*
Cc1ccc(C(c2nc3ccccc3[nH]2)n2c(-c3ccccc3)nc3ccccc32)cc1 (stereo not given) | -95.1 | · | · | · | i | · | ·
O=C(C1CCN(S(=O)(=O)c2cccc3nsnc23)CC1)N1CC=C(c2ccccc2)CC1 | 6.2 | 0.7 | -2.0 | 192.9 | i | · | ·
COc1ccc(C(=O)/C=C/Nc2cccc(C)n2)cc1OC | -148.8 | 0.6 | 11.2* | 569.4 | i | 117.4* | 46.0*
CCN1C(=O)[C@H]2[C@@H](c3ccc(C)cc3)N3C(=O)N(c4cccc(Cl)c4)C(=O)[C@@]3(CC)[C@H]2C1=O | 2.3 | -3.0 | 8.2* | 663.2 | i | 9.1 | 7.9*
CCOc1ccc2cc(C#N)c(SCC(=O)N3CCOCC3)nc2c1 | -32.9 | 7.5 | 9.7* | 314.8 | i | 133.1* | 45.6*
CC(=O)Nc1ccc(N=Nc2ccccc2)cc1[N+](=O)[O-] | -44.1 | · | 5.9 | · | i | · | ·
SMILES | NR2E3 ag-1 | NR2E3 ag-2 | FXN GAA850 act | T cell modulator | Myeloid diff 2 | GAA30 FXN cntr | FXN GAA850 conf
CCNC(=O)C1(C)CCCN(Cc2ccc3ccccc3c2Br)C1 (stereo not given) | -25.0 | · | -0.5 | · | i | · | ·
O=C(Nc1nc(-c2ccc(S(=O)(=O)N3CCCC3)cc2)cs1)c1ccco1 | -18.8 | 3.0 | -1.2 | 138.9 | i | · | ·
O=C(O)c1cc2c([nH]c1=O)CCCC2 | -22.1 | 1.0 | -0.4 | 528.7 | i | · | ·
CC1(C)CC(=O)c2ccc(OCc3ccc([N+](=O)[O-])cc3)cc2O1 | -45.8 | 3.7 | 8.4* | 256.4 | i | 136.1* | 49.5*
O=C(NCC1CCOCC1)c1ccc(-c2ccc(F)c(F)c2)c2ccoc12 | -16.8 | · | 2.1 | · | i | · | ·
Cc1cccc(NC(=O)Nc2ccccc2[N+](=O)[O-])n1 | -57.8 | 1.9 | 9.3* | i | i | 67.2* | 25.4*
COc1ccccc1Cc1c(-c2ccc(Cl)cc2)nc2c(Cl)cc(C(F)(F)F)cn12 | -7.4 | · | · | · | i | · | ·
COc1cc(OC)cc(-c2c(-c3cccs3)c3cc(-c4cccc5[nH]ccc45)ccc3n2C)c1 | -18.2 | 3.9 | 1.6 | 471.7 | i | · | ·
COCc1ccc(C(=O)N2CCCC(Nc3ccc(C(C)C)cc3)C2)o1 (stereo not given) | 17.9 | 0.5 | -1.5 | 226.9 | i | · | ·
O=C(Nc1ccccc1N1CCCCC1)C1CCN(C(=O)c2ccc(Cl)cc2)CC1 | -4.7 | 2.2 | 0.6 | 94.3 | i | · | ·
Cc1c(C(=O)Nc2ccncc2)sc2nc(-c3ccc(F)cc3)cn12 | 3.5 | -75.8 | 14.9* | 295.4 | i | 45.7* | 24.7*
Cc1nc(NC(=O)c2oc3ccccc3c2C)sc1C(=O)N(C)C | -139.7 | 0.7 | 7.8* | 297.7 | i | 112.0* | 36.3*
COC(=O)C(NC(=O)c1ccc(F)cc1)(Nc1ncc(S(=O)(=O)c2ccc([N+](=O)[O-])cc2)s1)C(F)(F)F (stereo not given) | -25.8 | 4.7 | 9.8* | 85.7 | i | 21.2 | 14.1*
CC(NC(=O)c1cccc2c1Oc1ccccc1S2)C(=O)O (stereo not given) | 15.1 | · | · | · | i | · | ·
COc1ccccc1NC(=O)CN1CCC(n2c(C)nc3cc(F)ccc32)CC1 | -17.7 | 0.8 | 9.1* | 354.3 | i | 0.7 | 7.8*
COc1ccc(N2CCN(c3nc4c(c(=O)n(C)c(=O)n4C)n3Cc3ccccc3)CC2)cc1 | -21.8 | 3.6 | 1.9 | 131.8 | i | · | ·
O=C(Nc1sc2c(c1C(=O)NCc1ccco1)CCCC2)c1ccc2c(c1)OCO2 | -67.1 | -2.2 | 10.2* | 272.1 | i | 69.2* | 30.8*
Cc1ccc(NC(=O)[C@@H]2CCCN2C(=O)c2cccs2)cc1S(=O)(=O)N1CCCCC1 | -8.6 | -0.1 | -0.8 | 334.1 | i | · | ·
Cc1ccccc1N(CC(=O)NCc1ccccc1)C(=O)CCC(=O)Nc1nccs1 | -10.9 | -1.3 | -0.5 | 220.5 | i | · | ·
Cc1ccc(S(=O)(=O)N(CCCc2c(C)nc[nH]c2=O)c2ccccc2)cc1 | -41.5 | · | 1.5 | · | i | · | ·
Cn1c(=O)c2c(nc(SCCN3CCOCC3)n2Cc2ccc(F)cc2)n(C)c1=O | -110.7 | 0.1 | 9.0* | 304.5 | i | 98.8* | 36.0*
CC1(C)CC(=O)c2c(O)cc(OCc3ccc(Br)cc3)cc2O1 | -117.7 | 6.2 | 9.4* | 793.8 | i | 99.0* | 35.8*

High-throughput results from PubChem BioAssay.
